Our source for the Activity values is ChEMBL document CHEMBL6115033, “Discovery of a Pyrazolopyridinone-Based MYC Inhibitor That Selectively Engages Intracellular c-MYC and Disrupts MYC-MAX Heterodimerization” (J Med Chem, 2025).

Molecules are shown by their SMILES. The source made the active and inactive calls. No cut-off for these calls is given here.

The subject of assay [1] is MDA-MB-468. The experiment in a line: Downregulation of E2F1 mRNA expression in human MDA-MB-468 cells at 25 uM incubated at 48 hrs by qRT-PCR analysis. It is filed as functional, cell-based. A digest of the protocol: (§1)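 Cells (500,000/well) were cultured with or without 25 µM for the indicated time. Total RNA was extracted with TRIzol and reverse-transcribed. qPCR used SYBR green with target-gene primers, reported as ΔΔCT.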
(In general: Real-time PCR tracks product formation cycle by cycle.)

Assay [2] concerns MDA-MB-468. The experiment in a line: Downregulation of MYC level in human MDA-MB-468 cells at 25 uM by Western blot analysis. It is filed as functional, cell-based. The settings on record: time 9-24 hrs. The method in brief: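 MDA-MB-468 cells were exposed to 25 µM over a time course of up to 24 h. MYC and FBXW7 were read by western blot.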
For assay [3], the system named is P493-6. The assay can be described thus: Downregulation of SKP2 mRNA expression in human P493-6 cells at 25 uM incubated for 12 hrs by qRT-PCR analysis. It is filed as functional, cell-based. A digest of the protocol:
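P493-6 cells seeded at 500,000 per well and cultured with or without 25 uM compound for the indicated time. Total RNA extracted with TRIzol. Reverse transcription at 25 °C for 10 min, 37 °C for 120 min, then 85 °C for 5 min. SYBR green qPCR used primers for MYC target genes. Relative mRNA expressed as ΔΔCT.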

For assay [4], the system named is MDA-MB-468. The assay can be described thus: Downregulation of MYC level in human MDA-MB-468 cells at 50 uM incubated for 24 hrs in presence of MG132 by Western blot analysis. As to conditions: in the assay text read “Stabilization of MYC protein level” for “Downregulation of MYC level”. It is filed as functional, cell-based. A digest of the protocol: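 MDA-MB-468 cells were pretreated with 30 µM MG132 for 1 h, then exposed to graded concentrations or DMSO for 24 h. MYC was read by western blot.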
For orientation: A western blot detects proteins with antibodies after separation by electrophoresis.

In assay [5] the test system is MDA-MB-468. The assay can be described thus: Induction of apoptosis in human MDA-MB-468 cells assessed as effect on caspase-3 level at 50 uM incubated for 24 hrs.
For a further assay, the system named is MCF7. The experiment in a line: Induction of apoptosis in human MCF7 cells cultured as 3D spheroids assessed as inhibition of cell growth incubated for 5 days. As to conditions: time 5.0 day. It is filed as functional, cell-based. A digest of the protocol:
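Cells plated at 4000 per well in low-attachment 24-well plates and grown in Mammocult medium for 48 h to form mammospheres. Spheres then exposed to 25 uM compound for 5 days, with untreated control wells. Read-out was imaging of the mammospheres formed.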

Assay [6] deals with T1, c-Myc/c-Max (Homo sapiens) (UniProt P01106+P61244). The assay can be described thus: Disruption of MYC-MAX interaction in human MDA-MB-468 cells assessed as reduction in myc level at 25 uM. It is filed as cell-based.
Assay [7] can be described thus: Induction of apoptosis in human P493-6 cells assessed as necrotic cells at 25 uM incubated for 24 hrs by Annexin V/PI staining based flow cytometry analysis (reference value: 0.11 %). It is filed as functional.
Assay [8] concerns the target T1, c-Myc/c-Max (Homo sapiens). The experiment in a line: Disruption of MYC-MAX interaction in human MDA-MB-468 cells at 25 uM incubated for 3 to 12 hrs by immunofluorescence analysis. As to conditions: time 3-12 hrs. It is filed as cell-based.
Assay [9] has as its system P493-6. The assay can be described thus: Induction of apoptosis in human P493-6 cells assessed as effect on caspase-3 level at 50 uM incubated for 24 hrs.
Assay [10] deals with MDA-MB-468. The experiment in a line: Downregulation of CDK1 mRNA expression in human MDA-MB-468 cells at 25 uM incubated at 48 hrs by qRT-PCR analysis. It is filed as functional, cell-based. The method in brief: as §1
Assay [11] relates to P493-6. The experiment in a line: Downregulation of MYC level in human P493-6 cells incubated for 24 hrs by Western blot analysis. It is filed as functional, cell-based. The settings on record: dose <= 50.0 µM. A digest of the protocol: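 Cells (300,000/well) were plated 24 h, then exposed to graded concentrations or DMSO for 24 h. Laemmli lysates were run on 4–20% SDS-PAGE and immunoblotted for MYC. Levels were normalized to actin. Mean ± SD, n = 2, one-way ANOVA with Dunnett.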

Assay [12] in a line: Induction of apoptosis in human P493-6 cells assessed as late apoptotic cells at 50 uM incubated for 24 hrs by Annexin V/PI staining based flow cytometry analysis (reference value: 6.52 %). It is filed as functional. A general note: In flow cytometry, cells or beads pass a laser one at a time.
Assay [13] addresses T1, c-Myc/c-Max (Homo sapiens). The experiment in a line: Disruption of MYC-MAX interaction in human MDA-MB-468 cells at 25 uM incubated for 3 to 12 hrs by Western blot analysis. The settings on record: time 3-12 hrs. It is filed as cell-based. A digest of the protocol:
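Cells were given 25 µM or DMSO for 0, 3, 5 and 12 h. Cytoplasmic and nuclear lysate fractions were pooled. 2 mg protein was immunoprecipitated with MYC antibody overnight, then protein A/G beads for 4 h at 4 °C. Bound MAX was detected by western blot and quantified relative to MYC; MAX input was also measured.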

The subject of assay [14] is MDA-MB-468. The experiment in a line: Antitumor activity against human MDA-MB-468 cells xenografted in mouse assessed as reduction in mYC expression at 10 mg/kg, sc measured at 14 to 26 days by IHC analysis. The settings on record: time 14-26 day.
Assay [15] is described as follows: Induction of apoptosis in human P493-6 cells assessed as late apoptotic cells at 25 uM incubated for 24 hrs by Annexin V/PI staining based flow cytometry analysis (reference value: 6.52 %). It is filed as functional.
In assay [16] the test system is P493-6. The assay can be described thus: Downregulation of E2F1 mRNA expression in human P493-6 cells at 25 uM incubated for 12 hrs by qRT-PCR analysis. It is filed as functional, cell-based. A digest of the protocol: as §1

T1 sequence (P01106 whole entry): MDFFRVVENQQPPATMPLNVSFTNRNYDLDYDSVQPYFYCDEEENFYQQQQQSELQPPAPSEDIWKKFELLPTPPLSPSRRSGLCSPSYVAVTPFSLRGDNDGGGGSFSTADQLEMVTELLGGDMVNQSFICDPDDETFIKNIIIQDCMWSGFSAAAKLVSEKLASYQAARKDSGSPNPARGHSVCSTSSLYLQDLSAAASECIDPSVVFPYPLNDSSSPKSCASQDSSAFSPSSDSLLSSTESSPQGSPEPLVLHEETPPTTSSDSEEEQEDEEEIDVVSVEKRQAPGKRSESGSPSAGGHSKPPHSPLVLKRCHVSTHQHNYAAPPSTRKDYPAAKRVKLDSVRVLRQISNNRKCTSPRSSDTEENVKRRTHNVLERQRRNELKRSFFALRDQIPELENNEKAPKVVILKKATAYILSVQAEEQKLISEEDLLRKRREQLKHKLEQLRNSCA
T1 sequence (P61244 2-160 partner limits assumed): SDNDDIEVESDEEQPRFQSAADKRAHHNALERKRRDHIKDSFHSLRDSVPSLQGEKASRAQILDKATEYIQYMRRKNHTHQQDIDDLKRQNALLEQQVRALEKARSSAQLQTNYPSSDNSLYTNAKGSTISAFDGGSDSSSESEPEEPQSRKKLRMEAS

On to `N#Cc1cc2c(-c3ccc(Cl)cc3)nn(-c3ccccc3)c2[nH]c1=O`, for which the result (in the assay with MDA-MB-468 [1]; with P493-6 [3]; with MDA-MB-468 [4]; in the assay with MDA-MB-468 [5]; in the assay with MCF7; in assay [6]) was Active. The outcome (in assay [8]; with P493-6 [9]; with MDA-MB-468 [10]; in assay [13]; with MDA-MB-468 [14]; with P493-6 [16]) was Active. The Activity result with MDA-MB-468 [2] is “Time-dependent-effect”; in [7], 0.095%; with P493-6 [11], “Dose-dependent-effect”; in assay [12] it was 17.6%; in assay [15], 11.3%.
